Measurements from different studies.
Each line is one published result; the experiments were not run side by side.
Target: Cyclin-G-associated kinase (GAK, Homo sapiens, UniProt O14976)
Sequence (O14976 1-1311, as in one of the studies): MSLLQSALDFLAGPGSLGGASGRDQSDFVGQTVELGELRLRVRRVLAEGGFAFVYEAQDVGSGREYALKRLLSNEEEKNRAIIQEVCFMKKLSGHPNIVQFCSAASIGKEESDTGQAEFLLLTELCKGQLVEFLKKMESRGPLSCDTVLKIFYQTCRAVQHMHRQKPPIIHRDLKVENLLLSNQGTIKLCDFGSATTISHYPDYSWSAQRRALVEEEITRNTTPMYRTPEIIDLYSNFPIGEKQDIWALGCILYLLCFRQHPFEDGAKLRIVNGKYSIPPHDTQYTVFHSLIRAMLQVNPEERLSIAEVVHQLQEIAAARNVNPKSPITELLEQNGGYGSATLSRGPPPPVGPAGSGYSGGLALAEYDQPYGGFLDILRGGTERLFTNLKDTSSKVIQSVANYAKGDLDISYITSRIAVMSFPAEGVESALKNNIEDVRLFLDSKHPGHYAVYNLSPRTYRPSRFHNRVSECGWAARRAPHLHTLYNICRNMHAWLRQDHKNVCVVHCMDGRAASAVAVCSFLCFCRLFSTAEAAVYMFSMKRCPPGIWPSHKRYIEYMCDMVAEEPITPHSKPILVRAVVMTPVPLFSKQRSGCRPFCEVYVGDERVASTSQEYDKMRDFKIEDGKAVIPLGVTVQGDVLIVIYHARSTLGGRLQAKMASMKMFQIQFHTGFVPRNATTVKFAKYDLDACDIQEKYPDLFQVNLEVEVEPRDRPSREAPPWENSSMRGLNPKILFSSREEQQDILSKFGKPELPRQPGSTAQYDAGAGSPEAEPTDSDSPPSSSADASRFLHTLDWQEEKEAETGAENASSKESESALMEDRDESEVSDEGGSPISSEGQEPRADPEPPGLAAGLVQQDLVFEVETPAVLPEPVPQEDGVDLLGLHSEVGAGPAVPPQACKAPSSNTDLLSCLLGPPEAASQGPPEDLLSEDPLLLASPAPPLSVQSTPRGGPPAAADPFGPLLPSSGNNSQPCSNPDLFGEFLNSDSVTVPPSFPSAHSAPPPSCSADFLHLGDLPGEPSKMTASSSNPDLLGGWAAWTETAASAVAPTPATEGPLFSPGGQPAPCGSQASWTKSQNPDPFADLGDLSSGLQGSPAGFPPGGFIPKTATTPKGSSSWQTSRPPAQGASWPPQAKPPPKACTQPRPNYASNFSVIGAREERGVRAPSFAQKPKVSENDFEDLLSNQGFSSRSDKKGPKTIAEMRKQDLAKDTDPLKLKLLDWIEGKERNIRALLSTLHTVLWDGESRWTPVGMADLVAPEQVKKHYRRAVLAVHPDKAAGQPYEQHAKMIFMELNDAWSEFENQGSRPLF

Nc1ncc2c(n1)-c1c([nH]c3ccc(C#CC4CC4)cc13)CCCC2
remaining binding (binding, competition with immobilised ligand; 1 µM): 88%

COc1cnc(Nc2cccc(S(N)(=O)=O)c2)nc1N1CCN(c2ccccc2)C(=O)C1
remaining binding (binding, competition with immobilised ligand; 1 µM): 57%

C[C@@H]1CN(c2cc(-c3nn(C)c4ccc(OC5(C)CC5)cc34)ncn2)C[C@H](C)O1
remaining binding (cell-free assay, competition with immobilised ligand; 1 µM): 86%

CN(c1nccc(-c2cnn3ncccc23)n1)C1CC1
remaining binding (binding; 1 µM): 100%

FC(F)(F)Oc1cccc(-c2cnc3ccc(-c4ccncc4)nn23)c1
remaining binding (cell-free assay, competition with immobilised ligand; 5 µM): 9.7%

O=C(NC[C@@H]1[C@H]2CN(C(=O)OCc3cc(C(F)(F)F)cc(C(F)(F)F)c3)C[C@@H]12)c1ccc2[nH]nnc2c1
remaining binding (cell-free assay, competition with immobilised ligand; 1 µM): 91%

C[C@H]1CCN(c2nccc(-c3cnn4ncccc34)n2)C1
remaining binding (binding; 1 µM): 28%

CC(C)(O)c1cncc(-c2nc3ccc(F)cc3n2C2CC2)c1
remaining binding (cell-free assay, competition with immobilised ligand; 1 µM): 100%

O=C(c1ccc(Nc2ncc(Cl)c(-c3ccc(Cl)s3)n2)cc1)N1CCC(N2CCCC2)CC1
remaining binding (binding, competition with immobilised ligand; 1 µM): 23%

COc1ccnn2ncc(-c3ccnc(N(C)C)n3)c12
remaining binding (binding; 1 µM): 73%

CC(=O)N1CCC(c2ccc(C(=O)NC3=NCCN3)cc2C(F)(F)F)CC1
remaining binding (cell-free assay, competition with immobilised ligand; 1 µM): 97%

C=CC(=O)N1CCC(C(=O)NCC(=O)N2CCN(c3nc(-c4cnc(N)nc4C(F)F)nc(N4CCOCC4)n3)CC2)CC1
remaining binding (binding, competition with immobilised ligand; 1 µM): 100%

CN1CCN(c2cnc3c(C4CCN(C(=O)c5ccc(OC(F)(F)F)cc5N)CC4)ncnc3c2)CC1
remaining binding (cell-free assay, competition with immobilised ligand; 1 µM): 100%

CN(C)c1ncc(F)c(-c2cnn3ncccc23)n1
remaining binding (binding; 1 µM): 100%

O=C(c1ccc(Nc2nccc(-c3cc4ccccc4s3)n2)cc1)N1CCC(N2CCCC2)CC1
remaining binding (binding, competition with immobilised ligand; 1 µM): 34%

Cc1cc(C)c(-n2ccn3nc(-c4cccnc4)cc23)cc1NC(=O)c1cc(C#N)cc(S(F)(F)(F)(F)F)c1
remaining binding (cell-free assay, competition with immobilised ligand; 0.1 µM): 83.3%

CN(CCCC(F)(F)F)c1nccc(-c2cnn3ncccc23)n1
remaining binding (binding; 1 µM): 100%

O=C(NCCCN1CCOCC1)c1ccc(Nc2nccc(-c3cc4ccccc4s3)n2)cc1
remaining binding (binding, competition with immobilised ligand; 1 µM): 21%

CC1CCCN1c1nccc(-c2cnn3ncccc23)n1 (stereo not shown)
remaining binding (binding; 1 µM): 94%

C[C@@H](c1ccc(-n2cnc3c(N)ncnc32)cc1)N1CCc2nn(C)c(Cc3ccccc3)c2C1=O
remaining binding (binding, competition with immobilised ligand; 0.1 µM): 99%

c1cnn2ncc(-c3ccnc(N4CCC45COC5)n3)c2c1
remaining binding (binding; 1 µM): 56%

O=C(Nc1c[nH]nc1C(=O)NC1CCNCC1)c1cc(F)cc(F)c1
remaining binding (binding, competition with immobilised ligand; 1 µM): 90%
